The text below walks through data of ChEMBL document CHEMBL2021789, “Molecular docking and enzymatic evaluation to identify selective inhibitors of aspartate semialdehyde dehydrogenase” (Bioorg Med Chem, 2012).

Assay [1] in a line: Competitive inhibition of Streptococcus pneumoniae ASADH using aspartyl semialdehyde as substrate using Dixon plot analysis. In short, it runs like this: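 Recombinant S. pneumoniae enzyme, reverse reaction read as NADPH rise at 340 nm, room temperature. Buffer: 120 mM CHES pH 8.6, 200 mM KCl, 20% DMSO for DMSO-soluble inhibitors. Substrates: 1 mM ASA, 1.5 mM NADP, 20 mM phosphate. Enzyme added last; inhibitor serially diluted. Initial velocities fitted to Dixon equation assuming competition with ASA.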

The nature of assay [2]: Competitive inhibition of Vibrio cholerae ASADH using aspartyl semialdehyde as substrate by Dixon plot analysis. In short, it runs like this: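 Recombinant V. cholerae ASADH, reverse reaction, room temperature, in 120 mM CHES pH 8.6, 200 mM KCl and 20% DMSO. Final levels: ASA 1 mM, NADP 1.5 mM, phosphate 20 mM. Enzyme added to start; inhibitor serially diluted across wells. NADPH rise read at 340 nm; initial velocities fitted to Dixon equation assuming ASA-competitive inhibition to give Ki.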

The nature of assay [3]: Competitive inhibition of Vibrio cholerae ASADH using different concentration of aspartyl semialdehyde as substrate by spectrophotometry. Put shortly: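 Recombinant V. cholerae ASADH, reverse reaction at room temperature in 120 mM CHES pH 8.6, 200 mM KCl, 20% DMSO, with NADP and phosphate. ASA varied at several fixed inhibitor concentrations. NADPH formation read at 340 nm; initial-rate data fitted to standard inhibition-type models.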

Turning to `COC(=O)c1ccc(C(=O)OC)nc1`, in assay [1], the Ki (usually a measure of affinity in units of concentration, obtained from inhibition or displacement) is over 20000 µM.

For `CCn1c(=O)n(CC)c2cc([N+](=O)[O-])ccc21`, the Ki in assay [1] was over 4000 µM.

On to `O=C1NC(=O)c2cc([N+](=O)[O-])ccc21`, for which the values for the Ki in assay [1] and in assay [2] were 3300 µM and 2600 µM, respectively.

For `O=C(O)c1ccc([N+](=O)[O-])cn1`, the Ki was found to be 1200 µM in assay [1] and 2100 µM in assay [2].

As for `COC(=O)c1ccc([N+](=O)[O-])cn1`, the Ki in assay [1] was over 20000 µM.

For the molecule `O=C1NC(=O)c2cc([N+](=O)[O-])c(Cl)cc21`, the values for the Ki in assay [1], in assay [3] and in assay [2] were 150 µM, 197 µM and 180 µM, respectively.

In the case of `CN1C(=O)c2ccc([N+](=O)[O-])cc2C1=O`, the Ki in assay [1] came out at 890 µM; in assay [2] it was 1100 µM.

For the molecule `CCN1C(=O)c2ccc([N+](=O)[O-])cc2C1=O`, in assay [1], the inhibition constant (Ki) was over 4000 µM.

In the case of `O=c1[nH]c2ccc([N+](=O)[O-])cc2[nH]1`, the inhibitory constant (Ki) is 400 µM in assay [1] and 1100 µM in assay [2].

`Cn1c(=O)n(C)c2cc([N+](=O)[O-])ccc21`: the Ki is 86 µM in assay [1], 24 µM in assay [3] and over 130 µM in assay [2].

In the case of `O=C(O)c1cc(C(=O)O)cc(C(=O)Nc2ccc([N+](=O)[O-])cc2)c1`, the Ki in assay [1] stood at 110 µM; in assay [2], 180 µM.

In assay [1], `COC(=O)c1cc(C(=O)Nc2ccc([N+](=O)[O-])cc2)cc(C(=O)OC)c1` registered an inhibition constant Ki of over 20000 µM.

As to `O=C(O)c1ccc(C(=O)O)nc1` [PYRIDINE-2,5-DICARBOXYLIC ACID], the inhibition constant Ki stood at 690 µM in assay [1] and 1200 µM in assay [2].
